Experimental data as given in PMC7983942 (Clinical Pharmacology and Therapeutics, 2020).

Target: T1, OCT1 (Homo sapiens, UniProt O15245)
T1 sequence (O15245 1-554): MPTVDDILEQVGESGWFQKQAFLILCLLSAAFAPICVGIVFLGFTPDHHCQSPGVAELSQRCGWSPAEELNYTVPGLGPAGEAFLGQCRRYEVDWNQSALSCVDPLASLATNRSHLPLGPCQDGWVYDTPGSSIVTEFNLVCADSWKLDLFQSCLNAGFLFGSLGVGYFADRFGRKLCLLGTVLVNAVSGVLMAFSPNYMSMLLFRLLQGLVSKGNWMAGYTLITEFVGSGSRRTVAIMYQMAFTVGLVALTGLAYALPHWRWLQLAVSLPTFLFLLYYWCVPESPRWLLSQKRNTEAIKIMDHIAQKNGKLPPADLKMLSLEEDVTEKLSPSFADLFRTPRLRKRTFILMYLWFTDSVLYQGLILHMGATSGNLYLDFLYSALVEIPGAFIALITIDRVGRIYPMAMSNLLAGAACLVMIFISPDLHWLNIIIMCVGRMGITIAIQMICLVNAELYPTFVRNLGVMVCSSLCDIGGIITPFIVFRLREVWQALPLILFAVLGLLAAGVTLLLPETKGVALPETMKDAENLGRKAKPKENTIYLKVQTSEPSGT
Assay: Uptake into transporter-transfected vs wild-type HEK293 cells
Format: in vitro ADME
Conditions: metformin 20 µM, two to four minutes
Summary of the method: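 Transfected HEK293 lines were OAT2 and OCT1, each run against wild-type cells, seeded on poly-D-lysine plates. Culture was 48 h at 37°C in DMEM with 10% FBS plus 1% gentamycin, 1% sodium pyruvate and 50 µg/mL hygromycin B. Probes were cyclic GMP 0.5 µM (OAT2) and metformin 20 µM (OCT1), over 2–4 min; test compound was 1 µM for 2 min. After four ice-cold washes and methanol lysis, the uptake ratio versus wild-type and the ratio of ratios were derived; n=3 in one experiment.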

## CN(C)C(=N)N=C(N)N [metformin]
  Uptake ratio (vs. wild‐type HEK293 cells), probe: 15.4 ± 1.06
